Measured values reported in ChEMBL document CHEMBL1130349, “Synthesis and structure-activity relationships of a new model of arylpiperazines. 3.1 2-[omega-(4-arylpiperazin-1-yl)alkyl]perhydropyrrolo- [1,2-c]imidazoles and -perhydroimidazo[1,5-a]pyridines: study of the influence of the terminal amide fragment on 5-HT1A affinity/selectivity” (J Med Chem, 1997).

Assays:
[1] = molecular target: T1, 5-hydroxytryptamine receptor 1A (Rattus norvegicus, UniProt P19327); assay: Binding affinities against 5-hydroxytryptamine 1A receptor using [3H]8-OH-DPAT as radioligand in rat cerebral cortex membrane; type: cell membranes
T1 sequence (P19327 whole entry): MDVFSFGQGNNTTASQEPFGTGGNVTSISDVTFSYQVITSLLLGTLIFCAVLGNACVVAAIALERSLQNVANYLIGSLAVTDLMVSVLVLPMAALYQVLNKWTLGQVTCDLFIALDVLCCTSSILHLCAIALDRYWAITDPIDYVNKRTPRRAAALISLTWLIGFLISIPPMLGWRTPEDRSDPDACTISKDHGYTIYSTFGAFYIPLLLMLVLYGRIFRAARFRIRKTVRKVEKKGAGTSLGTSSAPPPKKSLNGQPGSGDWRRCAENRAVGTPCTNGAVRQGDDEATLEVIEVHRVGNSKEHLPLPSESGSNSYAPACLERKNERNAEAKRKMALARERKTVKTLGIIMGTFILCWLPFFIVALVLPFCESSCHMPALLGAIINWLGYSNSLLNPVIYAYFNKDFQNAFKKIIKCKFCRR
Summary of the method: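 Rat cerebral cortex homogenised in ice-cold 50 mM Tris-HCl (pH 7.7), washed twice, preincubated 10 min at 37 °C. Membranes (~1 mg protein) incubated 15 min at 37 °C with 0.6 nM [3H]-8-OH-DPAT across several competitor concentrations. Nonspecific binding defined by 10 μM 5-HT. Two to four experiments, each in triplicate.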

[2] = Selectivity ratio of serotonin and alpha receptor; design: reference not given here
[3] = molecular target: T2, Alpha-1A adrenergic receptor (Rattus norvegicus, UniProt P43140); assay: Binding affinities against Alpha-1 adrenergic receptor (alpha1 adrenoceptor) using [3H]prazosin as radioligand in rat cerebral cortex membrane; type: cell membranes
T2 sequence (P43140 whole entry): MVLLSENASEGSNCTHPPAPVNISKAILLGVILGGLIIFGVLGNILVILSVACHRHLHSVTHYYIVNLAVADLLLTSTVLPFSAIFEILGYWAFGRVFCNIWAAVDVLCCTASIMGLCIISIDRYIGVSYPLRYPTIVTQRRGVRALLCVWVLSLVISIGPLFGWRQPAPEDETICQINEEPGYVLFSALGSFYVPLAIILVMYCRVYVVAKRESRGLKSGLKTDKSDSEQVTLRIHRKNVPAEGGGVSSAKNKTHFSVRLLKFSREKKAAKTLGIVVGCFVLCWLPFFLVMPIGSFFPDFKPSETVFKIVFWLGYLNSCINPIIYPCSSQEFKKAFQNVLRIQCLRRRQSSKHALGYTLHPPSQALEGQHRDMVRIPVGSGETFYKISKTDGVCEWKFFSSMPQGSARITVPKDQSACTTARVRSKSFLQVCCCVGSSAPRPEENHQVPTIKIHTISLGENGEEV
Summary of the method: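 Radioligand binding run by a cited earlier method; values are means ± SEM of two to four experiments, each in triplicate.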

## FC(F)(F)c1cccc(N2CCN(CCCN3CC4CCCCN4C3)CC2)c1 (stereo not given)
[1]
  Ki: 24.3 nM
[2]
  Ki ratio: 11.4
[3]
  Ki: 278 nM

## FC(F)(F)c1cccc(N2CCN(CCCCN3CC4CCCN4C3)CC2)c1 (stereo not given)
[1]
  Ki: 12.3 nM
[2]
  Ki ratio: 19.5
[3]
  Ki: 240 nM

## COc1ccccc1N1CCN(CCCCN2C(=O)C3CCCCN3C2=O)CC1 (stereo not given)
[2]
  Ki ratio: 1
[3]
  Ki: 8.6 nM

## COc1ccccc1N1CCN(CCCN2C(=O)C3CCCCN3C2=O)CC1 (stereo not given)
[2]
  Ki ratio: 2.4
[3]
  Ki: 9.9 nM

## COc1ccccc1N1CCN(CCCN2CC3CCCN3C2)CC1 (stereo not given)
[1]
  Ki: 12.2 nM
[2]
  Ki ratio: 26
[3]
  Ki: 323 nM

## O=C1C2CCCN2C(=O)N1CCCN1CCN(c2cccc(C(F)(F)F)c2)CC1 (stereo not given)
[2]
  Ki ratio: 28.7
[3]
  Ki: 109 nM

## O=C1C2CCCN2C(=O)N1CCCCN1CCN(c2cccc(Cl)c2)CC1 (stereo not given)
[2]
  Ki ratio: 0.8
[3]
  Ki: 9.6 nM

## FC(F)(F)c1cccc(N2CCN(CCCN3CC4CCCN4C3)CC2)c1 (stereo not given)
[1]
  Ki: 29.1 nM
[2]
  Ki ratio: 12.5
[3]
  Ki: 363 nM

## O=C1C2CCCCN2C(=O)N1CCCCN1CCN(c2cccc(C(F)(F)F)c2)CC1 (stereo not given)
[2]
  Ki ratio: 7.3
[3]
  Ki: 72.4 nM

## COc1ccccc1N1CCN(CCCN2CC3CCCCN3C2)CC1 (stereo not given)
[1]
  Ki: 13.9 nM
[2]
  Ki ratio: 15.7
[3]
  Ki: 218 nM

## Clc1cccc(N2CCN(CCCCN3CC4CCCCN4C3)CC2)c1 (stereo not given)
[1]
  Ki: 24.3 nM
[2]
  Ki ratio: 2.6
[3]
  Ki: 64.3 nM

## O=C1C2CCCCN2C(=O)N1CCCN1CCN(c2cccc(C(F)(F)F)c2)CC1 (stereo not given)
[2]
  Ki ratio: 15.9
[3]
  Ki: 90.4 nM

## COc1ccccc1N1CCN(CCCCN2C(=O)C3CCCN3C2=O)CC1 (stereo not given)
[2]
  Ki ratio: 1.5
[3]
  Ki: 8.3 nM

## COc1ccccc1N1CCN(CCCCN2CC3CCCCN3C2)CC1 (stereo not given)
[1]
  Ki: 5.1 nM
[2]
  Ki ratio: 8.8
[3]
  Ki: 45 nM

## Clc1cccc(N2CCN(CCCCN3CC4CCCN4C3)CC2)c1 (stereo not given)
[1]
  Ki: 28.1 nM
[2]
  Ki ratio: 2.3
[3]
  Ki: 64.9 nM

## COc1ccccc1N1CCN(CCCN2C(=O)C3CCCN3C2=O)CC1 (stereo not given)
[2]
  Ki ratio: 0.7
[3]
  Ki: 3.1 nM

## COc1ccccc1N1CCN(CCCCN2CC3CCCN3C2)CC1 (stereo not given)
[1]
  Ki: 17.5 nM
[2]
  Ki ratio: 4.1
[3]
  Ki: 72.6 nM

## O=C1C2CCCN2C(=O)N1CCCCN1CCN(c2cccc(C(F)(F)F)c2)CC1 (stereo not given)
[2]
  Ki ratio: 27
[3]
  Ki: 64.9 nM

## FC(F)(F)c1cccc(N2CCN(CCCCN3CC4CCCCN4C3)CC2)c1 (stereo not given)
[1]
  Ki: 15.3 nM
[2]
  Ki ratio: 7.5
[3]
  Ki: 115 nM

## O=C1C2CCCCN2C(=O)N1CCCCN1CCN(c2cccc(Cl)c2)CC1 (stereo not given)
[2]
  Ki ratio: 1.7
[3]
  Ki: 12.1 nM
